According to ChEMBL document CHEMBL5303300, “EUbOPEN Chemogenomics Library - Multiplex” (2023):
Several values for one entry are separate records, joined by “and”; a condition that tells them apart may be missing. Equal entries are not always repeated.

System: Fibroblast
Assay: Multiplex assay against human fibroblast
Assay type: toxicity, cell-based
Settings: number of replicates 2
Summary of the method: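 At seeding, live cells were stained with Hoechst33342, BioTracker Green Microtubule Cytoskeleton Dye, MitoTracker Red and Annexin V Alexa Fluor 680. After compound addition they were imaged on a CQ1 microscope at 37°C and 5% CO2, and CellPathfinder machine-learning gating sorted them into Hoechst high-intensity objects or normal cells, with normal cells further split into healthy, pyknosed or fragmented nuclei and pyknosed cells into mitotic or apoptotic. Tubulin, mitochondrial-mass and membrane-permeability phenotypes are given as per cents of cells with healthy nuclei.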

[1] = 12 h, 1 µM, compound concentration 1 uM
[2] = 12 h, 10 µM, compound concentration 10 uM
[3] = 24 h, 1 µM, compound concentration 1 uM
[4] = 24 h, 10 µM, compound concentration 10 uM
[5] = 48 h, 1 µM, compound concentration 1 uM
[6] = 48 h, 10 µM, compound concentration 10 uM

With CCn1ccc(Nc2ncc3c(n2)-c2c(nn(C)c2-c2ccc(-c4cnn(C)c4)cc2Cl)CC3)n1 the “Population Apoptotic (%)” value [1] was 36% and 33%, the “Population Fragmented Nuclei (%)” value [1] was 11% and 9% and the “Population Healthy Nuclei (%)” value [1] was 71% and 65%. The “Population Hoechst High Intensity Objects (%)” value [1] was 0%, the “Population Membrane Permeable-Phenotype (%)” value [1] was 8% and 7% and the “Population Mitochondria Different-Phenotype (%)” value [1] was 1% and 2%. For the same molecule, the “Population Mitotic Cells (%)” value [1] was 63% and 66%, the “Population Normal (%)” value [1] was 99% and the “Population Pyknosed Nuclei (%)” value [1] was 17% and 25%. For the same molecule, the “Population Tubulin-Different-Phenotype (%)” value [1] was 14% and 18%, the “Total Cell Count” value [1] was 258 and 213 and the “Population Apoptotic (%)” value [2] was 51% and 48%. The “Population Fragmented Nuclei (%)” value [2] was 11%, the “Population Healthy Nuclei (%)” value [2] was 75% and 69% and the “Population Hoechst High Intensity Objects (%)” value [2] was 0%. For the same molecule, the “Population Membrane Permeable-Phenotype (%)” value [2] was 5% and 6%, the “Population Mitochondria Different-Phenotype (%)” value [2] was 2% and 1% and the “Population Mitotic Cells (%)” value [2] was 48% and 51%. For the same molecule, the “Population Normal (%)” value [2] was 100%, the “Population Pyknosed Nuclei (%)” value [2] was 13% and 19% and the “Population Tubulin-Different-Phenotype (%)” value [2] was 56% and 41%. The “Total Cell Count” value [2] was 204 and 191, the “Population Apoptotic (%)” value [3] was 40% and 49% and the “Population Fragmented Nuclei (%)” value [3] was 10% and 7%. For the same molecule, the “Population Healthy Nuclei (%)” value [3] was 75% and 66%, the “Population Hoechst High Intensity Objects (%)” value [3] was 0% and the “Population Membrane Permeable-Phenotype (%)” value [3] was 2% and 6%. The “Population Mitochondria Different-Phenotype (%)” value [3] was 0% and 1%, the “Population Mitotic Cells (%)” value [3] was 59% and 50% and the “Population Normal (%)” value [3] was 100% and 99%. The “Population Pyknosed Nuclei (%)” value [3] was 13% and 25%, the “Population Tubulin-Different-Phenotype (%)” value [3] was 7% and 8% and the “Total Cell Count” value [3] was 239 and 234. For the same molecule, the “Population Apoptotic (%)” value [4] was 60% and 55%, the “Population Fragmented Nuclei (%)” value [4] was 8% and 6% and the “Population Healthy Nuclei (%)” value [4] was 78% and 77%. The “Population Hoechst High Intensity Objects (%)” value [4] was 0%, the “Population Membrane Permeable-Phenotype (%)” value [4] was 1% and 4% and the “Population Mitochondria Different-Phenotype (%)” value [4] was 1% and 2%. The “Population Mitotic Cells (%)” value [4] was 40% and 44%, the “Population Normal (%)” value [4] was 100% and 99% and the “Population Pyknosed Nuclei (%)” value [4] was 12% and 15%. The “Population Tubulin-Different-Phenotype (%)” value [4] was 62% and 39%, the “Total Cell Count” value [4] was 202 and 187 and the “Population Apoptotic (%)” value [5] was 71% and 69%. For the same molecule, the “Population Fragmented Nuclei (%)” value [5] was 13% and 12%, the “Population Healthy Nuclei (%)” value [5] was 75% and 67% and the “Population Hoechst High Intensity Objects (%)” value [5] was 0%. The “Population Membrane Permeable-Phenotype (%)” value [5] was 2% and 3%, the “Population Mitochondria Different-Phenotype (%)” value [5] was 0% and the “Population Mitotic Cells (%)” value [5] was 28% and 30%. The “Population Normal (%)” value [5] was 99% and 100%, the “Population Pyknosed Nuclei (%)” value [5] was 11% and 19% and the “Population Tubulin-Different-Phenotype (%)” value [5] was 6% and 7%. For the same molecule, the “Total Cell Count” value [5] was 252 and 233, the “Population Apoptotic (%)” value [6] was 84% and 82% and the “Population Fragmented Nuclei (%)” value [6] was 14% and 8%. For the same molecule, the “Population Healthy Nuclei (%)” value [6] was 68% and 75%, the “Population Hoechst High Intensity Objects (%)” value [6] was 0% and the “Population Membrane Permeable-Phenotype (%)” value [6] was 2% and 3%. The “Population Mitochondria Different-Phenotype (%)” value [6] was 4% and 3%, the “Population Mitotic Cells (%)” value [6] was 15% and 17% and the “Population Normal (%)” value [6] was 100%. For the same molecule, the “Population Pyknosed Nuclei (%)” value [6] was 16%, the “Population Tubulin-Different-Phenotype (%)” value [6] was 56% and 38% and the “Total Cell Count” value [6] was 195 and 170.
Cc1ccc2c(c1CCC(=O)O)CC[C@@H](NS(=O)(=O)c1ccc(Cl)cc1)C2 [TERUTROBAN] was tested, and the “Population Apoptotic (%)” value [1] was 25% and 43%, the “Population Fragmented Nuclei (%)” value [1] was 8% and the “Population Healthy Nuclei (%)” value [1] was 71% and 75%. The “Population Hoechst High Intensity Objects (%)” value [1] was 0%, the “Population Membrane Permeable-Phenotype (%)” value [1] was 5% and 3% and the “Population Mitochondria Different-Phenotype (%)” value [1] was 1%. The “Population Mitotic Cells (%)” value [1] was 74% and 56%, the “Population Normal (%)” value [1] was 100% and the “Population Pyknosed Nuclei (%)” value [1] was 19% and 15%. For the same molecule, the “Population Tubulin-Different-Phenotype (%)” value [1] was 10% and 7%, the “Total Cell Count” value [1] was 221 and 236 and the “Population Apoptotic (%)” value [2] was 40% and 55%. For the same molecule, the “Population Fragmented Nuclei (%)” value [2] was 8% and 15%, the “Population Healthy Nuclei (%)” value [2] was 69% and 67% and the “Population Hoechst High Intensity Objects (%)” value [2] was 0%. For the same molecule, the “Population Membrane Permeable-Phenotype (%)” value [2] was 11% and 7%, the “Population Mitochondria Different-Phenotype (%)” value [2] was 1% and 0% and the “Population Mitotic Cells (%)” value [2] was 59% and 44%. The “Population Normal (%)” value [2] was 100%, the “Population Pyknosed Nuclei (%)” value [2] was 21% and 16% and the “Population Tubulin-Different-Phenotype (%)” value [2] was 26% and 19%. The “Total Cell Count” value [2] was 203 and 208, the “Population Apoptotic (%)” value [3] was 50% and 40% and the “Population Fragmented Nuclei (%)” value [3] was 10% and 14%. The “Population Healthy Nuclei (%)” value [3] was 74% and 75%, the “Population Hoechst High Intensity Objects (%)” value [3] was 0% and the “Population Membrane Permeable-Phenotype (%)” value [3] was 1%. The “Population Mitochondria Different-Phenotype (%)” value [3] was 1% and 0%, the “Population Mitotic Cells (%)” value [3] was 50% and 59% and the “Population Normal (%)” value [3] was 100%. For the same molecule, the “Population Pyknosed Nuclei (%)” value [3] was 14% and 10%, the “Population Tubulin-Different-Phenotype (%)” value [3] was 9% and 3% and the “Total Cell Count” value [3] was 219 and 249. For the same molecule, the “Population Apoptotic (%)” value [4] was 52% and 51%, the “Population Fragmented Nuclei (%)” value [4] was 10% and 14% and the “Population Healthy Nuclei (%)” value [4] was 73% and 72%. For the same molecule, the “Population Hoechst High Intensity Objects (%)” value [4] was 0%, the “Population Membrane Permeable-Phenotype (%)” value [4] was 5% and 8% and the “Population Mitochondria Different-Phenotype (%)” value [4] was 2% and 0%. The “Population Mitotic Cells (%)” value [4] was 47% and 48%, the “Population Normal (%)” value [4] was 100% and the “Population Pyknosed Nuclei (%)” value [4] was 16% and 13%. The “Population Tubulin-Different-Phenotype (%)” value [4] was 20% and 11%, the “Total Cell Count” value [4] was 218 and 222 and the “Population Apoptotic (%)” value [5] was 70% and 77%. The “Population Fragmented Nuclei (%)” value [5] was 13% and 14%, the “Population Healthy Nuclei (%)” value [5] was 77% and 76% and the “Population Hoechst High Intensity Objects (%)” value [5] was 0%. The “Population Membrane Permeable-Phenotype (%)” value [5] was 5% and 2%, the “Population Mitochondria Different-Phenotype (%)” value [5] was 0% and the “Population Mitotic Cells (%)” value [5] was 30% and 22%. For the same molecule, the “Population Normal (%)” value [5] was 100%, the “Population Pyknosed Nuclei (%)” value [5] was 8% and the “Population Tubulin-Different-Phenotype (%)” value [5] was 7% and 1%. The “Total Cell Count” value [5] was 225 and 259, the “Population Apoptotic (%)” value [6] was 62% and 38% and the “Population Fragmented Nuclei (%)” value [6] was 8% and 16%. For the same molecule, the “Population Healthy Nuclei (%)” value [6] was 79% and 77%, the “Population Hoechst High Intensity Objects (%)” value [6] was 0% and the “Population Membrane Permeable-Phenotype (%)” value [6] was 6% and 3%. The “Population Mitochondria Different-Phenotype (%)” value [6] was 1% and 0%, the “Population Mitotic Cells (%)” value [6] was 37% and 61% and the “Population Normal (%)” value [6] was 100%. For the same molecule, the “Population Pyknosed Nuclei (%)” value [6] was 12% and 5%, the “Population Tubulin-Different-Phenotype (%)” value [6] was 12% and the “Total Cell Count” value [6] was 230 and 225.
